Reference: ChEMBL document CHEMBL1148425, “New fatty acid oxidation inhibitors with increased potency lacking adverse metabolic and electrophysiological properties” (Bioorg Med Chem Lett, 2004)

Tests used:
[1] = molecular target: T1, Peroxisomal acyl-coenzyme A oxidase 1 (Rattus norvegicus) (UniProt P07872); test: Inhibition of rat heart mitochondrial Palmitoyl-CoA oxidation at 30 uM
T1 sequence (whole entry): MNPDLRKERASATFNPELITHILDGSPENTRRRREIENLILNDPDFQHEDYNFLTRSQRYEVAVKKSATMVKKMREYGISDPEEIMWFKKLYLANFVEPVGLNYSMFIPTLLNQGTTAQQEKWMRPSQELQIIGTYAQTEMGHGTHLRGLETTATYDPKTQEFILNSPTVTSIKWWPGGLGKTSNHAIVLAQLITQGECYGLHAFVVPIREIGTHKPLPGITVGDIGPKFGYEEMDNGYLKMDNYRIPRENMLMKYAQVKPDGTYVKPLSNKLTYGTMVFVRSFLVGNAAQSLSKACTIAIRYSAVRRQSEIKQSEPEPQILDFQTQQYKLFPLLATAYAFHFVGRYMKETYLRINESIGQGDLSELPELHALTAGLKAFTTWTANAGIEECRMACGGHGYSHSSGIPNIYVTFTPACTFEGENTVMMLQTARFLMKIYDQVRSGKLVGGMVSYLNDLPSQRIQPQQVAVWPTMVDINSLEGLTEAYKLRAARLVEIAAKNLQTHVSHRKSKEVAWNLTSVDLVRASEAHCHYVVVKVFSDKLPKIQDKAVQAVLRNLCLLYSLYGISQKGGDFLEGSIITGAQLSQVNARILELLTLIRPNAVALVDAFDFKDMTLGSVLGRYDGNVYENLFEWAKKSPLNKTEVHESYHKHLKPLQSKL
In short: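 Rat heart mitochondrial preparations incubated with 1-[¹⁴C]-palmitoylCoA as the long-chain fatty acid oxidation substrate. Oxidation inhibition was reported as % inhibition at the listed test concentration, averaged from two or three measurements.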

[2] = Metabolic stability (% remaining at 30 mins) in human S9.; format: ADME; conditions: human S9 fraction
In short: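 Incubated 30 min with human liver S9 (2 mg/mL protein, NADH added), n=2. Reported as % parent remaining.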

[3] = Clearance of compound in rat after 1 mg/kg i.v. administration; format: ADME, organism-based; design: dose 1 mg/kg, route intravenous; conditions: plasma, iv, read-out: Clp
[4] = Volume of distribution of compound in rat after 1 mg/kg i.v. administration; format: ADME, organism-based; design: dose 1 mg/kg, route intravenous; conditions: in vivo, iv, read-out: Vdss
[5] = Oral bioavailability in rat (dose 2 mg/kg); format: ADME, organism-based; conditions: in vivo
[6] = Total concentration in rat after 1 mg/kg i.v. administration in 24 hours; format: ADME, organism-based; design: dose 1 mg/kg, route intravenous; conditions: in vivo, iv
[7] = Total concentration in rat after 2 mg/kg peroral administration in 24 hours; format: ADME, organism-based; design: dose 2 mg/kg, route oral; conditions: in vivo, po
[8] = Maximum concentration in rat after 2 mg/kg peroral administration; format: ADME, organism-based; design: dose 2 mg/kg, route oral; conditions: in vivo, po
[9] = Time to reach maximum concentration in rat after 2 mg/kg peroral administration; 4-6; format: ADME, organism-based; design: dose 2 mg/kg, route oral; conditions: in vivo, po
[10] = Half life in rat after 1 mg/kg i.v. administration; format: ADME, organism-based; design: dose 1 mg/kg, route intravenous; conditions: in vivo, iv
[11] = Half life in rat after 2 mg/kg peroral administration; format: ADME, organism-based; design: dose 2 mg/kg, route oral; conditions: in vivo, po
Cavia porcellus [12] = species: Cavia porcellus; test: Electrophysiological effect on isolated guinea pig heart as change in coronary perfusion pressure at 10 uM; format: functional
Cavia porcellus [13] = species: Cavia porcellus; test: Electrophysiological effect on isolated guinea pig heart as change in coronary perfusion pressure at 3 uM; format: functional
Cavia porcellus [14] = species: Cavia porcellus; test: Electrophysiological effect on isolated guinea pig heart as change in H-V interval at 10 uM; format: functional
Cavia porcellus [15] = species: Cavia porcellus; test: Electrophysiological effect on isolated guinea pig heart as change in H-V interval at 3 uM; format: functional
Cavia porcellus [16] = species: Cavia porcellus; test: Electrophysiological effect on isolated guinea pig heart as change in S-H interval at 10 uM; format: functional
Cavia porcellus [17] = species: Cavia porcellus; test: Electrophysiological effect on isolated guinea pig heart as change in S-H interval at 3 uM; format: functional
Cytochrome P450 3A4 = Cytochrome P450 3A4 (Homo sapiens, UniProt P08684); test: Inhibition of human cytochrome P450 3A4
Cytochrome P450 1A2 = molecular target: T2, Cytochrome P450 1A2 (Homo sapiens, UniProt P05177); test: Inhibition of human cytochrome P450 1A2
T2 sequence (P05177 whole entry): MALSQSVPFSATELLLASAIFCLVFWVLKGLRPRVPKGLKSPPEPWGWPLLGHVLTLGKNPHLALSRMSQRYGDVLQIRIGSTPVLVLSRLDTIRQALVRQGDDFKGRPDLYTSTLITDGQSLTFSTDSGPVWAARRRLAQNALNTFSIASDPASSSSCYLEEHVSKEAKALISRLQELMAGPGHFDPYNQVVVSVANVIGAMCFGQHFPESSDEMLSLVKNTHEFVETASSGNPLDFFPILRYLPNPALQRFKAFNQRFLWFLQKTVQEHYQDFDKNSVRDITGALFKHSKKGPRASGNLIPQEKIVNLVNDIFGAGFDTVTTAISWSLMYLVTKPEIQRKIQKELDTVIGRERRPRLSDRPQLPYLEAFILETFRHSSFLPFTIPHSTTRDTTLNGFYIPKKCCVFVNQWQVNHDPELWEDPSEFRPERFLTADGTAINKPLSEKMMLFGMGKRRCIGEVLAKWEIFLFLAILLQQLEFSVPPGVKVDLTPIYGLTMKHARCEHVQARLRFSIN

Cytochrome P450 2C9 = Cytochrome P450 2C9 (Homo sapiens, UniProt P11712); test: Inhibition of cytochrome P450 2C9 (human)
Chain of Cytochrome P450 2C9 (P11712 whole entry): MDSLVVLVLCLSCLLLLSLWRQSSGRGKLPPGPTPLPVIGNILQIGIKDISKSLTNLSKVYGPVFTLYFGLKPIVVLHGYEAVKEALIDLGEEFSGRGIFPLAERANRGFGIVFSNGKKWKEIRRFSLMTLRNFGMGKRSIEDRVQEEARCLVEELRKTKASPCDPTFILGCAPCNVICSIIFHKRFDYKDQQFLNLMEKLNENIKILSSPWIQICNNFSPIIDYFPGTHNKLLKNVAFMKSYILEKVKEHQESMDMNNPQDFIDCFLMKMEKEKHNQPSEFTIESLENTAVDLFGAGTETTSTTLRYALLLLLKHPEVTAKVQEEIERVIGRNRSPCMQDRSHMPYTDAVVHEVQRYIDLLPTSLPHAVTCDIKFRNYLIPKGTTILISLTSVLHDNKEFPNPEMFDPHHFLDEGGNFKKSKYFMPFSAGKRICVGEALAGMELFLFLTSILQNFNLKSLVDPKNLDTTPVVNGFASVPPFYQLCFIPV

Chain of Cytochrome P450 3A4 (P08684 whole entry): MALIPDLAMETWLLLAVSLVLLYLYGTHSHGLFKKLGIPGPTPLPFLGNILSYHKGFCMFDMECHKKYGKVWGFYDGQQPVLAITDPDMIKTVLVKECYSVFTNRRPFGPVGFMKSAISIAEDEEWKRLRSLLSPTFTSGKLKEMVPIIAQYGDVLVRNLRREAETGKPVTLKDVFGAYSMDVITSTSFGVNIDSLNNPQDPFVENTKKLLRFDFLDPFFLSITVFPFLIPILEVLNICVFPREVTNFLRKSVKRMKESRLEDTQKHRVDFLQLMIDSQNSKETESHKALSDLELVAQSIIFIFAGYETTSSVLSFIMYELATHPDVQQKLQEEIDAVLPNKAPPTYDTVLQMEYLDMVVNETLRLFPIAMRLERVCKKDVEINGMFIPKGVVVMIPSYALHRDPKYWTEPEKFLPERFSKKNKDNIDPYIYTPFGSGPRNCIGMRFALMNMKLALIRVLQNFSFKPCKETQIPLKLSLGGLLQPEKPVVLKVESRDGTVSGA

Cc1nc2cc(OC[C@H](O)CN3CCN(CC(=O)N[C@H](C)c4ccc(F)cc4)CC3)ccc2s1
inhibition [1]: 40%

Cc1nc2cc(OC[C@H](O)CN3CCN(CC(=O)NC4Cc5ccccc5C4)CC3)ccc2s1
remaining at 0.5 h [2]: 2%

Cc1nc2cc(OC[C@H](O)CN3CCN(CC(=O)N[C@H](C)c4ccccc4)CC3)ccc2s1
inhibition [1]: 23%

Cc1nc2cc(OC[C@H](O)CN3CCN(CC(=O)Nc4cccc5cccnc45)CC3)ccc2s1
remaining at 0.5 h [2]: 12%

Cc1nc2cc(OC[C@H](O)CN3CCN(CC(=O)Nc4ccccc4Oc4ccccc4)CC3)ccc2s1
inhibition [1]: 34%

Cc1nc2cc(OC[C@H](O)CN3CCN(CC(=O)Nc4cc(Cl)c(Cl)c(Cl)c4)CC3)ccc2s1
remaining at 0.5 h [2]: 34%

Cc1nc2cc(OC[C@H](O)CN3CCN(CC(=O)N[C@H](C)c4cccc5ccccc45)CC3)ccc2s1
inhibition [1]: 24%

Cc1nc2cc(OC[C@H](O)CN3CCN(CC(=O)Nc4cccc5nsnc45)CC3)ccc2s1
remaining at 0.5 h [2]: 11%

Cc1cc(NC(=O)CN2CCN(C[C@@H](O)COc3ccc4sc(C)nc4c3)CC2)c2ccccc2n1
inhibition [1]: 40%

Cc1nc2cc(OC[C@H](O)CN3CCN(CC(=O)N[C@@H](C)c4ccc5ccccc5c4)CC3)ccc2s1
remaining at 0.5 h [2]: 14%

Cc1nc2cc(OC[C@H](O)CN3CCN(CC(=O)NCCc4ccccc4)CC3)ccc2s1
remaining at 0.5 h [2]: 27%

Cc1nc2cc(OC[C@H](O)CN3CCN(CC(=O)Nc4ccc(Cl)c(Cl)c4)CC3)ccc2s1
remaining at 0.5 h [2]: 29%

CCn1c2ccccc2c2cc(NC(=O)CN3CCN(C[C@@H](O)COc4ccc5sc(C)nc5c4)CC3)ccc21
clearance [3]: 13.5 mL/min/kg
Vd [4]: 3.4 L/kg
bioavailability [5]: 17.5%
AUC at 24 h [6]: 1320 ng·h/mL
AUC at 24 h [7]: 230 ng·h/mL
remaining at 0.5 h [2]: 62%
Cmax [8]: 26.3 ng/mL
Tmax [9]: 6 h
half-life [10]: 180 min
half-life [11]: 156 min
Delta CPP (Cavia porcellus [12]): -0.4 mmHg
Delta CPP (Cavia porcellus [13]): 0.7 mmHg
Delta H-V (Cavia porcellus [14]): 0 ms
Delta H-V (Cavia porcellus [15]): 0 ms
Delta S-H (Cavia porcellus [16]): 1 ms
Delta S-H (Cavia porcellus [17]): 0 ms
IC50 (Cytochrome P450 3A4): 39 µM
IC50 (Cytochrome P450 1A2): > 100 µM
IC50 (Cytochrome P450 2C9): > 100 µM

Cc1nc2cc(OC[C@H](O)CN3CCN(CC(=O)Nc4ccc(Cl)c(C(F)(F)F)c4)CC3)ccc2s1
remaining at 0.5 h [2]: 25%

Cc1nc2cc(OC[C@H](O)CN3CCN(CC(=O)NCc4ccc(Cl)cc4)CC3)ccc2s1
remaining at 0.5 h [2]: 16%

Cc1nc2cc(OC[C@H](O)CN3CCN(CC(=O)Nc4cccc5ccccc45)CC3)ccc2s1
remaining at 0.5 h [2]: 50%

Cc1nc2cc(OC[C@H](O)CN3CCN(CC(=O)Nc4cccc5ncccc45)CC3)ccc2s1
remaining at 0.5 h [2]: 2%

Cc1nc2cc(OC[C@H](O)CN3CCN(CC(=O)Nc4ccc(C(F)(F)F)cc4)CC3)ccc2s1
remaining at 0.5 h [2]: 28%

Cc1nc2cc(OC[C@H](O)CN3CCN(CC(=O)Nc4cccc(Oc5ccccc5)c4)CC3)ccc2s1
remaining at 0.5 h [2]: 15%

COc1ccc(NC(=O)CN2CCN(C[C@@H](O)COc3ccc4sc(C)nc4c3)CC2)cc1
remaining at 0.5 h [2]: 41%

Cc1nc2cc(OC[C@H](O)CN3CCN(CC(=O)Nc4ccccc4-c4ccccc4)CC3)ccc2s1
inhibition [1]: 39%
